Reference: ChEMBL document CHEMBL1132554, “Inhibition of Trypanosoma cruzi trypanothione reductase by acridines: kinetic studies and structure-activity relationships” (J Med Chem, 1999)

The compounds below were run against T1, Trypanothione reductase (Trypanosoma cruzi, UniProt P28593) (assay: The mixed type inhibitory activity against trypanothione reductase was evaluated from Lineweaver Burk plots). Conditions: not given.
T1 sequence (P28593 whole entry): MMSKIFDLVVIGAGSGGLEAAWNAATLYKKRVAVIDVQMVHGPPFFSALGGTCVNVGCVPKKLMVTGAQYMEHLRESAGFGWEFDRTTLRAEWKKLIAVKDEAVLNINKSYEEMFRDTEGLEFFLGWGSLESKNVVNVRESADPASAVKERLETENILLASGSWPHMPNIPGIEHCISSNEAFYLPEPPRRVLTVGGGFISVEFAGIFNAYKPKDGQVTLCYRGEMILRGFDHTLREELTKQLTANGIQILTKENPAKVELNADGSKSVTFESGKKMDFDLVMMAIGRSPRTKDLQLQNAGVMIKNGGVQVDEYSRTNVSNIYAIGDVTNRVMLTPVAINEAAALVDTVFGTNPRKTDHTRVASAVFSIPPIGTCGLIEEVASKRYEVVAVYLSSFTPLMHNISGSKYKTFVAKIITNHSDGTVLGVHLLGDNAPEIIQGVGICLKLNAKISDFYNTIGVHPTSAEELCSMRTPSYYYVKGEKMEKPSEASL

Row | SMILES | Ki [µM]
1 | CCN(CC)CCCCSc1c2ccc(Cl)cc2nc2ccc(OC)cc12 | 67
2 | CCN(CC)CCSc1c2ccc(Cl)cc2nc2ccc(OC)cc12 | 37

What follows are compounds tested against T1, Trypanothione reductase (assay: The mixed type inhibitory activity against trypanothione reductase was evaluated from Lineweaver Burk plots and Cornish-Bowdwn plots.). Conditions: not given.

Row | SMILES | Ki [µM]
3 | CCN(CC)CCCCSc1c2ccc(Cl)cc2nc2ccc(OC)cc12 | 21
4 | CCN(CC)CCSc1c2ccc(Cl)cc2nc2ccc(OC)cc12 | 83

These compounds were tested against T1, Trypanothione reductase (assay: The competitive inhibitory activity against trypanothione reductase was evaluated from Lineweaver Burk plots). Conditions: read-out: Ki app.
How it was run: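 Recombinant T. cruzi TR purified from E. coli SG5, 7–10 mU per assay, at 25 °C in 40 mM Hepes, 1 mM EDTA, pH 7.5 with 100 µM NADPH. TS2 varied without inhibitor and at two inhibitor levels. Each point was measured at least twice. Apparent Ki is the mean of Ki,slope values from Lineweaver–Burk plots at each [I].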

Row | SMILES | Ki [µM]
5 | Nc1c2ccccc2nc2cc(Cl)ccc12 | 43
6 | Nc1c2c(nc3cc(Cl)ccc13)CCCC2 | 80
7 | Nc1c2c(nc3ccccc13)CCCC2 [TACRINE] | 140
8 | CCN(CC)CCCC(C)Nc1c2ccccc2nc2ccc(OC)cc12 (centres undefined) | 27
9 | CCN(CC)CCCC(C)Nc1c2ccccc2nc2cc(Cl)ccc12 (centres undefined) | 10
10 | COc1ccc2nc3cc(Cl)ccc3c(N)c2c1 | 7
11 | Nc1c2ccccc2nc2ccccc12 [AMINACRINE] | 38
12 | CCN(CC)CCCC(C)Nc1c2ccc(Cl)cc2nc2ccc(OC)cc12 (centres undefined) [QUINACRINE] | 19
13 | CCN(CC)CCCCC(C)Nc1c2ccc(Cl)cc2nc2ccc(OC)cc12 (centres undefined) | 5.5
14 | CCN(CC)CCCCC(C)Nc1c2ccccc2nc2cc(Cl)ccc12 (centres undefined) | 11
